Series [1] concerns A549. As to the kind of experiment: Cytotoxicity against human A549 cells assessed as cell viability at 143 uM relative to control. The conditions noted are these: a549, 143 µM.
Series [2] concerns HEK293. As to the kind of experiment: Cytotoxicity against HEK293 cells assessed as cell viability at 143 uM relative to control. The conditions noted are these: human, hek293, 143 µM.
Series [3] concerns Mycobacterium tuberculosis. As to the kind of experiment: Antibacterial activity against Mycobacterium tuberculosis H37Rv ATCC 25618 assessed as inhibition of bacterial growth incubated for 2 days by CLSI protocol based broth microdilution method. As to conditions: H37Rv ATCC 25618, 48 h, time 2 day. It is filed as functional. A general note: Dilution methods test growth across graded concentrations, often in twofold steps.

For the next series, the system named is Enterococcus faecalis. As to the kind of experiment: Antibacterial activity against vancomycin resistant Enterococcus faecalis ATCC 700802 assessed as inhibition of bacterial growth incubated for 22 to 24 hrs. It is filed as functional. The conditions noted are these: time 22-24 hrs. Put shortly: (§1)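 Broth microdilution MIC. Strains were subcultured on Soybean Casein Digest Agar, and inocula were taken from mid-log culture, adjusted to McFarland (~10⁸ CFU/mL), then diluted to ~10⁵ CFU/mL. Serial dilutions ran from 64 to 0.03 µg/mL. Plates were incubated 22–24 h at 37 °C, in triplicate. MIC was the lowest concentration with no visible growth.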

A further series concerns Pseudomonas aeruginosa. As to the kind of experiment: Antibacterial activity against clinical isolate Pseudomonas aeruginosa AB 645 assessed as inhibition of bacterial growth incubated for 22 to 24 hrs. It is filed as functional. The conditions noted are these: time 22-24 hrs.
In series [4] the test system is HepG2. As to the kind of experiment: Cytotoxicity against human HepG2 cells assessed as cell viability at 143 uM relative to control. As to conditions: hepg2, 143 µM.
A further series concerns Escherichia coli. As to the kind of experiment: Antibacterial activity against clinical isolate Escherichia coli AB 117 assessed as inhibition of bacterial growth incubated for 22 to 24 hrs. It is filed as functional. The conditions noted are these: time 22-24 hrs.
Another series relates to Enterococcus faecium. As to the kind of experiment: Antibacterial activity against Enterococcus faecium ATCC 49624 assessed as inhibition of bacterial growth incubated for 22 to 24 hrs. It is filed as functional. The conditions noted are these: time 22-24 hrs. Put shortly:
(§2)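 Broth MIC referenced to an earlier protocol. Inocula come from mid-log cultures sub-cultured on soybean casein digest agar, adjusted to McFarland (~10⁸ CFU/mL), then diluted to ~10⁵ CFU/mL. Compounds and controls are serially diluted from 64 to 0.03 µg/mL. Tested in triplicate, read after 22–24 h at 37 °C. MIC is the lowest concentration with no visible growth.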

The subject of series [5] is HEK293. As to the kind of experiment: Cytotoxicity against HEK293 cells assessed as inhibition of cell growth upto 64 ug/ml. It is filed as toxicity, cell-based. The conditions noted are these: human, dose < 64 µg/ml.
Series [6] concerns Mycolicibacterium smegmatis. As to the kind of experiment: Antibacterial activity against Mycobacterium smegmatis ATCC 607 assessed as inhibition of bacterial growth incubated for 2 days by CLSI protocol based broth microdilution method. It is filed as functional. The conditions noted are these: ATCC 607, 48 h, time 2 day. Put shortly:
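CLSI broth microdilution in Middlebrook 7H9 with 10% ADC. Compounds are dissolved in DMSO at 4.0 mg/mL (stock) and serially diluted from 64 to 0.015 µg/mL. Inoculum is ~10⁵ CFU/mL, checked by plating on 7H11 agar. Rifampin and levofloxacin are positive controls; drug-free broth with DMSO is the negative control. Growth inhibition is read after 2 days at 37 °C as MIC.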

Series [7] concerns A549. As to the kind of experiment: Cytotoxicity against human A549 cells assessed as inhibition of cell growth upto 32 ug/ml. The conditions noted are these: dose < 32 µg/ml. Format: toxicity, cell-based. Put shortly:
(§3)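 MTT proliferation assay. A549 cells are seeded at 10000 cells/well and allowed to adhere at 37 °C, 5% CO₂. Compounds are added at 64 to 1 µg/mL (143 to 4.6 µM) in triplicate, with a DMSO vehicle control. Incubation is 24 h, then MTT (1 mg/mL) is added for 3 h at 37 °C.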

The nature of series [8]: Cytotoxicity against human A549 cells assessed as inhibition of cell growth at 64 ug/ml relative to control. Format: toxicity, cell-based. The conditions noted are these: at 64 µg/mL, read-out: Activity. Put shortly:
as §3

Series [9] concerns Staphylococcus aureus. As to the kind of experiment: Antibacterial activity against methicillin sensitive Staphylococcus aureus ATCC 29213 assessed as inhibition of bacterial growth incubated for 22 to 24 hrs. It is filed as functional. As to conditions: time 22-24 hrs. Put shortly:
as §2

The subject of another series is Klebsiella pneumoniae. As to the kind of experiment: Antibacterial activity against clinical isolate Klebsiella pneumoniae AB 356 assessed as inhibition of bacterial growth incubated for 22 to 24 hrs. Format: functional. The conditions noted are these: time 22-24 hrs.
Series [10] has as its system Staphylococcus aureus. As to the kind of experiment: Antibacterial activity against methicillin resistant Staphylococcus aureus ATCC 33591 assessed as inhibition of bacterial growth incubated for 22 to 24 hrs. It is filed as functional. The conditions noted are these: time 22-24 hrs. The method, boiled down: as §1
Series [11] deals with Staphylococcus epidermidis. As to the kind of experiment: Antibacterial activity against clinical isolate methicillin resistant Staphylococcus epidermidis AB 735 assessed as inhibition of bacterial growth incubated for 22 to 24 hrs. It is filed as functional. As to conditions: time 22-24 hrs.
Series [12] has as its system HepG2. As to the kind of experiment: Cytotoxicity against human HepG2 cells assessed as inhibition of cell growth upto 32 ug/ml. As to conditions: dose < 32 µg/ml. Format: toxicity, cell-based. Put shortly:
(§4)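 MTT proliferation assay on HEK293 (normal embryonic kidney) or HepG2 (liver cancer) cells. Cells are seeded at 10000 cells/well and adhered at 37 °C, 5% CO₂. Compounds are tested at 64 to 1 µg/mL (143 to 4.6 µM) in triplicate, with a DMSO vehicle control. Incubation is 48 h, followed by MTT (1 mg/mL) for 3 h at 37 °C.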

Series [13] can be described thus: Cytotoxicity against human HepG2 cells assessed as inhibition of cell growth at 64 ug/ml relative to control. It is filed as toxicity, cell-based. As to conditions: at 64 µg/mL, read-out: Activity. The method, boiled down:
as §4

The next series relates to Moraxella catarrhalis. As to the kind of experiment: Antibacterial activity against Moraxella catarrhalis ATCC 25238 assessed as inhibition of bacterial growth incubated for 22 to 24 hrs. It is filed as functional. As to conditions: time 22-24 hrs. The method, boiled down: as §2
A further series has as its system Acinetobacter baumannii. As to the kind of experiment: Antibacterial activity against clinical isolate Acinetobacter baumannii BAA 747 assessed as inhibition of bacterial growth incubated for 22 to 24 hrs. Format: functional. As to conditions: time 22-24 hrs.

SMILES strings stand for the structures. In brackets after ≈: the same amount, converted by molar mass. Bounds are passed on as bounds.

By viability is commonly meant a read-out of living cells in per cent, often relative to untreated cells. The MIC is the least concentration at which growth counts as inhibited. For the compound `COc1cc(CN2CCN(S(=O)(=O)c3ccccc3F)CC2)nc2ccc(F)cc12`, the viability was 88.6% with A549 [1], 99.5% with HEK293 [2] and 91.8% in the series with HepG2 [4]. In addition, the MIC in [3] is 1 µg/mL (≈ 2.31 µM); in the series on Enterococcus faecalis it was 2 µg/mL (≈ 4.61 µM); in the series with Pseudomonas aeruginosa, > 64 µg/mL; with Escherichia coli, 16 µg/mL (≈ 36.9 µM); with Enterococcus faecium it was 0.5 µg/mL (≈ 1.15 µM); in series [6], 0.5 µg/mL (≈ 1.15 µM). The MIC in the series with Staphylococcus aureus [9] is 0.5 µg/mL (≈ 1.15 µM); in the series with Klebsiella pneumoniae, > 64 µg/mL; in the series with Staphylococcus aureus [10] it was 0.06 µg/mL (≈ 0.138 µM); in [11], 16 µg/mL (≈ 36.9 µM); in the series on Moraxella catarrhalis it was 0.03 µg/mL (≈ 0.0692 µM); with Acinetobacter baumannii, > 64 µg/mL. In addition, the Activity entry with HEK293 [5], with A549 [7] and in the series with HepG2 [12] was “Non-Toxic” in each case. The inhibition at 64 ug/ml in series [8] and in [13] was < 12% throughout.

Consider `COc1ccc2nc(CN3CCN(S(=O)(=O)c4ccccc4F)CC3)cc(OC)c2c1`, for which the viability in the series with A549 [1] is reported as 91.1%; in the series with HEK293 [2] it was 100.8%; in the series with HepG2 [4], 97.7%. The MIC in series [3] is 0.063 µg/mL (≈ 0.141 µM); in the series on Enterococcus faecalis, 1 µg/mL (≈ 2.24 µM); in the series with Pseudomonas aeruginosa, > 64 µg/mL; in the series with Escherichia coli it was 8 µg/mL (≈ 18 µM); in the series with Enterococcus faecium, 2 µg/mL (≈ 4.49 µM); in series [6], 0.031 µg/mL (≈ 0.0696 µM). The MIC was 0.03 µg/mL (≈ 0.0673 µM) in the series with Staphylococcus aureus [9]; > 64 µg/mL in the series on Klebsiella pneumoniae; 8 µg/mL (≈ 18 µM) in the series with Staphylococcus aureus [10]; 32 µg/mL (≈ 71.8 µM) in series [11]; 0.06 µg/mL (≈ 0.135 µM) with Moraxella catarrhalis; > 64 µg/mL in the series on Acinetobacter baumannii. The Activity entry in the series on HEK293 [5], in the series with A549 [7] and in the series on HepG2 [12] was “Non-Toxic” throughout. The inhibition at 64 ug/ml in [8] and in series [13] was < 12% in each case.

The values above are taken from ChEMBL document CHEMBL5230166, “Novel quinoline-piperazine hybrids: the design, synthesis and evaluation of antibacterial and antituberculosis properties” (RSC Med Chem, 2023).
